Shown are actives, neighbours in structure and some others; about 2.3% of the full set was active somewhere.
STAT3 activator – activators of IL-6 induced STAT3 signaling | 190,000 compounds, 0.91% hits | activation (% of control), % at 5.6 µM | U3A cells, IL-6 STAT3-luciferase reporter, luminescence; 100% = signal with IL-6 EC80 alone;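 active = activation above the screen-wide mean of compound activation plus 3 SD, cut at about 130% in these data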
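Material: human STAT1-deficient U3A cells with stable STAT3-luciferase reporter / Probe or stimulus: IL-6 stimulus at 33 ng/mL final / Schedule: 1 h compound pre-exposure, 6 h IL-6 stimulation, 37 °C / Technique: luminescence / Read-out basis: percent of IL-6-only median luminescence / Control set: IL-6-only high control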
STAT1 blocker – STAT1 signaling inhibition; NIH 3T3 STAT1-luciferase reporter, IFN-gamma, luminescence; AID 920; 200,000 compounds, 0.35% hits; inhibition, % at 5.5 µM;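 active = inhibition above a set limit, the mean inhibition across all tested compounds plus 3 SD, cut at about 34% in these data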
HSP90 inh – inhibitors of HSP90 luciferase refolding in rabbit reticulocyte lysate; AID 1789; inhibition, % at 5.6 µM; 290,000 compounds, 0.91% hits; luciferase refolding luminescence, 3 h;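 active = inhibition above the screen-wide mean plus 3 SD, computed separately per campaign, cut at about 16% in these data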;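 note: inhibitors lower the luminescence because luciferase stays unfolded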
PPC-1+TRAIL kill – PPC-1 cancer cell killing with TRAIL present; cell killing (% activity), % at 4 µM or 5 µM; 220,000 compounds, 0.41% hits; PPC-1 cells + TRAIL, ATPLite viability luminescence;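 active = cell killing above 50% in the first pass at 4 µM, then a duplicate retest at 5 µM averaging 50% or more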
TRAIL sens C8 – sensitizes caspase-8 expressing cells to TRAIL; AID 624354; 360,000 compounds, 1% hits; NB7+C8 cells + TRAIL, ATPlite viability luminescence; inhibition (viability loss, TRAIL sensitization), % at 10 µM;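 active = compounds causing at least 50% loss of cell viability in the single-dose screen, relative to plate controls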
STAT3 inh-1 – STAT3 signaling inhibition | U3A cells, IL-6 STAT3-luciferase reporter, luminescence; host cell line lacks STAT1 | inhibition, % at 5.5 µM | 190,000 compounds, 0.89% hits | AID 862;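 active = inhibition above the mean inhibition across all screened compounds plus 3 SD, cut at about 44% in these data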
STAT3 inh-2 – STAT3 inhibition, confirmation assay; shares compounds with STAT3 inh-1; U3A cells, IL-6 STAT3 luciferase reporter, luminescence; cell line lacks STAT1; inhibition, % at 5.7 µM; 1,200 compounds, 45% hits;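 active = inhibition above the hit cutoff computed for the primary STAT3 screen, cut at about 44% in these data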
NFkB inh 2 – NF-kappaB inhibition in STAT3 inhibitor counter-screen | shares compounds with STAT3 inh-1 | 1,200 compounds, 36% hits | HEK293T NF-kB luciferase reporter, TNF-alpha induced | AID 1308 | inhibition, % at 5.7 µM;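 active = inhibition above the mean of solvent-only control wells plus 3 SD, cutoff set per campaign, cut at about 13% in these data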
STAT1 inh STAT3c – counter-screen for STAT3 inhibitors: STAT1 inhibition. NIH 3T3 STAT1-luciferase reporter, IFN-gamma induced, luminescence. inhibition, % at 5.7 µM. AID 1317. shares compounds with STAT3 inh-1. 1,200 compounds, 27% hits;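 active = inhibition above the mean plus 3 SD of solvent-only control wells, limit set per screening run, cut at about 16% in these data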
Of the large screens only hits and unclear results are named; the others gave an inactive call (follow-up assays come after a bar, where shown).

O=C1CCCC[C@@H](O)[C@H](O)C[C@H](c2ccccc2)O1	none (no result: STAT3 activator, STAT1 blocker, HSP90 inh, PPC-1+TRAIL kill, STAT3 inh-1)
COc1ccc(CNC(=O)COC(=O)CNC(=O)c2sc3ccccc3c2Cl)cc1OC	none (no result: STAT3 activator, STAT1 blocker, HSP90 inh, PPC-1+TRAIL kill, STAT3 inh-1)
O=C(COc1ccccc1)Nc1ccc(NC(=O)c2ccco2)cc1	none
Cc1ccc2nc(-c3ccc(NC(=O)COC(=O)c4ccc(=O)[nH]c4)cc3)sc2c1	PPC-1+TRAIL kill 50.4, STAT3 inh-1 56.2 | STAT3 inh-2 inactive | NFkB inh 2 inactive | STAT1 inh STAT3c inactive
COc1ccc(-c2cn(-c3ccc(OC)cc3)c3[n+]2-c2ccccc2CC3)cc1	STAT3 inh-1 73 | STAT3 inh-2 79 | NFkB inh 2 inactive | STAT1 inh STAT3c 23
N#Cc1c(NC(=O)CSc2ncn[nH]2)sc2c1CCCCC2	STAT3 inh-1 70.7 | STAT3 inh-2 67.7 | NFkB inh 2 29.6 | STAT1 inh STAT3c inactive
N/C(=N\OC(=O)c1ccc(Cl)c([N+](=O)[O-])c1)c1ccccn1	none
Nc1cc(-c2ccccc2)nn1Cc1ccc(Cl)cc1	STAT3 inh-1 49 | STAT3 inh-2 45 | NFkB inh 2 inactive | STAT1 inh STAT3c inactive
Nc1nc(Cl)cc(N2CCC(c3cc(-c4ccc(Cl)cc4)n[nH]3)CC2)n1	STAT3 inh-1 53 | STAT3 inh-2 46 | NFkB inh 2 inactive | STAT1 inh STAT3c 21
C/C(=N/NC(=O)c1ccccn1)c1ccco1	TRAIL sens C8 54.2, STAT3 inh-1 43.6 | STAT3 inh-2 inactive | NFkB inh 2 inactive | STAT1 inh STAT3c inactive
CSc1ccc(NC(=O)Nc2cccn(Cc3ccccc3)c2=O)cc1	none (no result: PPC-1+TRAIL kill)
COc1cccc(C=Nc2ccc(N3CCOCC3)cc2)c1O	none (no result: STAT3 activator, STAT1 blocker, PPC-1+TRAIL kill, STAT3 inh-1)
COc1ccc2[nH]c(=O)c(CN(C(C)=O)c3ccc(C)c(C)c3)cc2c1	none (no result: STAT3 activator, STAT1 blocker, PPC-1+TRAIL kill, STAT3 inh-1)
Clc1ccc(CSc2nnc(-c3ccc4c(c3)OCO4)o2)cc1	none
COc1ccc(C)cc1-n1nnnc1SCn1nnc2ccccc2c1=O	STAT3 inh-1 54 | STAT3 inh-2 44 | NFkB inh 2 inactive | STAT1 inh STAT3c inactive
CC1CCCN(C(=O)Cc2cccc3ccccc23)C1 (stereo not given)	none (no result: STAT3 activator, STAT1 blocker, PPC-1+TRAIL kill, STAT3 inh-1)
CN=C1S/C(=C\c2ccc(O)c(OC)c2)C(=O)N1C	none (no result: STAT3 activator, STAT1 blocker, HSP90 inh, PPC-1+TRAIL kill, STAT3 inh-1)
CC(C)(C)c1ccc(C(=O)Oc2ccc3c(c2)OCC3=O)cc1	none
Cc1cc(C)c2c(n1)sc1c(N3CCN(CCO)CC3)ncnc12	none
O=C1C2C3c4ccccc4C(c4ccccc43)[C@@H]2c2nc3ccccc3n21 (stereo not given in full)	STAT3 inh-1 48.0 | STAT3 inh-2 57.1 | NFkB inh 2 inactive | STAT1 inh STAT3c inactive
CC1CCc2nc(NC(=O)C3CC3)sc2C1 (stereo not given)	none
CCCCCCCCCCCCCCCC[n+]1cccc(C(=O)N(CC)CC)c1	none
Cc1sc(NC(=O)CN2CCOCC2)nc1-c1ccc2c(c1)CCN2S(=O)(=O)c1ccccc1	STAT3 inh-1 66 | STAT3 inh-2 52 | NFkB inh 2 22 | STAT1 inh STAT3c 20
NC(=O)c1ccccc1N/C=C/C(=O)c1ccccc1	TRAIL sens C8 56.9, STAT3 inh-1 49.0 | STAT3 inh-2 inactive | NFkB inh 2 inactive | STAT1 inh STAT3c inactive
COc1cc2c(cc1OC)C1=NC(=O)CN1C(SCc1ccccc1C)=N2	STAT3 inh-1 47.1 | STAT3 inh-2 inactive | NFkB inh 2 19.5 | STAT1 inh STAT3c inactive
CN(Cc1ccc(Cl)cc1Cl)C(=O)CCNC(=O)c1ccco1	none (no result: STAT3 activator, STAT1 blocker, HSP90 inh, PPC-1+TRAIL kill, STAT3 inh-1)
CN(C)C(CNC(=O)C1CCN(S(=O)(=O)c2ccccc2)CC1)c1ccccc1 (stereo not given)	none (no result: STAT3 activator, STAT1 blocker, STAT3 inh-1)
CCC(=O)N1CCCc2cc(S(=O)(=O)N3CCN(c4ccccc4F)CC3)ccc21	TRAIL sens C8 83.2, STAT3 inh-1 52.6 | STAT3 inh-2 inactive | NFkB inh 2 inactive | STAT1 inh STAT3c inactive
N#CC(C(=O)Nc1ccc(Cl)cc1)=C1Nc2ccccc2N1	none
COc1ccc2c(=O)c(-c3ccc4c(c3)OCO4)coc2c1	TRAIL sens C8 57, STAT3 inh-1 55 | STAT3 inh-2 inactive | NFkB inh 2 inactive | STAT1 inh STAT3c inactive
COC(=O)c1ccc(NC(=O)CCN2CCN(CCC(=O)Nc3ccc(C(=O)OC)cc3)CC2)cc1	STAT3 inh-1 49 | STAT3 inh-2 inactive | NFkB inh 2 inactive | STAT1 inh STAT3c inactive
O=C(Nc1cccc(-c2nc3ccccc3s2)c1)c1ccc2c(c1)OCO2	none
Cc1sc(NC(=O)c2ccco2)c(C(c2cccnc2)N2CCC(C)CC2)c1C (stereo not given)	STAT3 inh-1 68 | STAT3 inh-2 67 | NFkB inh 2 16 | STAT1 inh STAT3c inactive
O=C(Nc1ccc2ccccc2c1)c1ccccc1Cl	none (no result: STAT3 activator, STAT1 blocker, HSP90 inh, PPC-1+TRAIL kill, STAT3 inh-1)
O=S(=O)(c1cccs1)N1CCN(CCOc2ccc(Cl)cc2)CC1	none (no result: STAT3 activator, STAT1 blocker, HSP90 inh, PPC-1+TRAIL kill, STAT3 inh-1)
O=C(CSc1nnc(NC(=O)c2ccccc2F)s1)NC1CCCC1	none (no result: STAT3 activator, STAT1 blocker, PPC-1+TRAIL kill, STAT3 inh-1)
Clc1ccc(Cn2ncc3c(N4CCCCC4)ncnc32)cc1	none
COC(=O)c1ccc(COC(=O)c2[nH]c(C)c(C(C)=O)c2C)o1	STAT3 inh-1 47 | STAT3 inh-2 52 | NFkB inh 2 inactive | STAT1 inh STAT3c inactive
Cc1nn(C)c(C)c1NC(=O)CSc1nc(C2CC2)nc2c1cnn2-c1ccccc1	STAT3 inh-1 50.3 | STAT3 inh-2 inactive | NFkB inh 2 inactive | STAT1 inh STAT3c inactive
COc1ccc(C=NNC(=O)CCCC(=O)NN=Cc2ccc(OC)c(OC)c2)cc1OC	none (no result: STAT3 activator, STAT1 blocker, HSP90 inh, PPC-1+TRAIL kill, STAT3 inh-1)
CCOC(=O)c1c(S(=O)(=O)N2CCCC(C(=O)Nc3ncccc3C)C2)c(C)n(C)c1C (stereo not given)	none (no result: STAT3 activator, STAT1 blocker, PPC-1+TRAIL kill, STAT3 inh-1)
O=C(Nc1cccc(S(=O)(=O)Nc2ccccc2Cl)c1)c1ccc(Cl)nc1	STAT3 inh-1 43.8 | STAT3 inh-2 50.3 | NFkB inh 2 inactive | STAT1 inh STAT3c inactive
CC(=O)N1CCCC(C)(C(=O)Nc2ccc3nc(C)ccc3c2)C1 (stereo not given)	none (no result: STAT3 activator, STAT1 blocker, HSP90 inh, PPC-1+TRAIL kill, STAT3 inh-1)
COC(=O)CSc1ncnc2c1sc1nc3c(cc12)COC(C)(C)C3	TRAIL sens C8 73.3, STAT3 inh-1 44.2 | STAT3 inh-2 44.5 | NFkB inh 2 17.5 | STAT1 inh STAT3c 28.4
Cc1ccc(-c2nc(N)n(C(=O)Cc3ccccc3)n2)cc1	none
Cn1cc(C(=O)c2ccc(Cl)cc2)cc1-c1nc2ccccc2n1C	STAT3 inh-1 46 | STAT3 inh-2 inactive | NFkB inh 2 inactive | STAT1 inh STAT3c inactive
Cc1nc2ccc(-c3nc4cc(N)ccc4o3)cc2[nH]1	TRAIL sens C8 60, STAT3 inh-1 55 | STAT3 inh-2 inactive | NFkB inh 2 inactive | STAT1 inh STAT3c inactive
Fc1ccccc1/C=C/c1ccc2ccccc2n1	TRAIL sens C8 77, STAT3 inh-1 72 | STAT3 inh-2 inactive | NFkB inh 2 30 | STAT1 inh STAT3c inactive
CCOc1cc(C2Nc3ccccc3C(=O)N2c2ccccc2)ccc1O (stereo not given)	none
Cc1ccc2[nH]c3c(NCc4ccco4)ncnc3c2c1	STAT3 inh-1 59.6 | STAT3 inh-2 45.2 | NFkB inh 2 inactive | STAT1 inh STAT3c inactive
Cc1cccc(-n2ncc3c(N4CCCC4)ncnc32)c1	TRAIL sens C8 79.8, STAT3 inh-1 66.7 | STAT3 inh-2 inactive | NFkB inh 2 inactive | STAT1 inh STAT3c inactive
Cc1ccc(-n2nc3c(c2NC(=O)/C=C\c2ccc4c(c2)OCO4)CSC3)cc1	none
